Results published in ChEMBL document CHEMBL5252545, “Elucidation of antimicrobial activity and mechanism of action by N-substituted carbazole derivatives” (Bioorg Med Chem Lett, 2017).
The source made the active and inactive calls. No cut-off for these calls is given here.

Columns and labels:
[1] = biological target: T1, Plasma membrane ATPase 1 (Saccharomyces cerevisiae (strain ATCC 204508 / S288c) (Baker's yeast)) (UniProt P05030); assay: Inhibition of Saccharomyces cerevisiae H+ ATPase pma1 isoform assessed as reduction in ATP hydrolysis rate at 50 uM measured upto 150 sec by measuring […] ATPase activity by spectrophotometry method
T1 sequence (whole entry): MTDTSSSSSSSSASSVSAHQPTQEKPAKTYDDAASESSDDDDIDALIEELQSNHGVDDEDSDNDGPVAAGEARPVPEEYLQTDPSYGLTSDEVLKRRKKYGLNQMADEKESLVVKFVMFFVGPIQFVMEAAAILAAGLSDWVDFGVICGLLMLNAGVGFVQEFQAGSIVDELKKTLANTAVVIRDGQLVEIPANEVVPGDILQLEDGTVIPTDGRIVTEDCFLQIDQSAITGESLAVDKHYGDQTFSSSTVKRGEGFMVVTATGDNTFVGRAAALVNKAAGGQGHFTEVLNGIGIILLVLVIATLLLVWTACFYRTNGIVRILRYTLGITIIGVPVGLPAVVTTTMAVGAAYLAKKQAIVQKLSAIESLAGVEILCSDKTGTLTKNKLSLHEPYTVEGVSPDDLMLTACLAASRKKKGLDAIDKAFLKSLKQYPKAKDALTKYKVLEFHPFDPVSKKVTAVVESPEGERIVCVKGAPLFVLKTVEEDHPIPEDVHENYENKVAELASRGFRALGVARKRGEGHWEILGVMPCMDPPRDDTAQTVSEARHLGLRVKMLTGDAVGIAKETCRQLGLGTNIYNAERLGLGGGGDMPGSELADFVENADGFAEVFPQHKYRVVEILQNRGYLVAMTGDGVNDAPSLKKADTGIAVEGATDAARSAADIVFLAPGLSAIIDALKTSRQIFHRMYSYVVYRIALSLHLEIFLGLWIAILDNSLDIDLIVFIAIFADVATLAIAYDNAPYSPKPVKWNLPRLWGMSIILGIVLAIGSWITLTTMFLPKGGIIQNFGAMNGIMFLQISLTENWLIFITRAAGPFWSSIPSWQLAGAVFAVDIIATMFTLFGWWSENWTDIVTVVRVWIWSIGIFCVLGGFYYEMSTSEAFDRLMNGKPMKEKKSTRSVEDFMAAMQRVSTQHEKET
In short: (§1)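 S. cerevisiae plasma membranes containing H⁺-ATPase added to start the reaction in pH 7 buffer with 5 mM ATP. Compound added at the indicated times, final DMSO 1.1%. Initial ATP hydrolysis rate read spectrophotometrically by NADH-coupled assay with phosphoenolpyruvate regenerating ATP.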

[2] = Dissociation constant, pKa of the compound; type: physicochemical
Nakaseomyces glabratus = assay: Fungicidal against wild type Candida glabrata ATCC 90030 assessed as cell death at 5 to 10 uM measured upto 24 hrs by time-kill assay; type: functional, organism-based; conditions: dose 5-10 µM
In short: (§2)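 Time-kill assay: C. albicans or C. glabrata cells at 1×10^5 CFU/ml incubated with compound at 5 or 10 μM. DMSO final concentration 1%. Viability followed over time.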

[3] = biological target: T1, Plasma membrane ATPase 1 (Saccharomyces cerevisiae (strain ATCC 204508 / S288c) (Baker's yeast)); assay: Inhibition of Saccharomyces cerevisiae H+ ATPase pma1 isoform assessed as reduction in ATP hydrolysis rate at 10 uM measured upto 150 sec by measuring […] ATPase activity by spectrophotometry method; in short: as §1
Candida albicans = assay: Fungicidal activity against Candida albicans SC5314 assessed as cell death at 5 to 10 uM measured upto 24 hrs by time-kill assay; type: functional, organism-based; conditions: dose 5-10 µM; in short: as §2
[4] = biological target: T1, Plasma membrane ATPase 1 (Saccharomyces cerevisiae (strain ATCC 204508 / S288c) (Baker's yeast)); assay: Inhibition of Saccharomyces cerevisiae H+ ATPase pma1 isoform assessed as reduction in ATP hydrolysis rate at 100 uM measured upto 150 sec by measuring […] ATPase activity by spectrophotometry method; in short: as §1

pKa [2]	Compound	also measured
6.6	OC(CN1CCOCC1)Cn1c2ccc(Cl)cc2c2cc(Cl)ccc21 (stereo not given)	inhibition [1]: Active
7.6	CN1CCN(CC(O)Cn2c3ccc(Cl)cc3c3cc(Cl)ccc32)CC1 (stereo not given)	
9.2	CCC(C)NCC(O)Cn1c2ccc(Cl)cc2c2cc(Cl)ccc21 (stereo not given)	Activity (Nakaseomyces glabratus): Active; inhibition [3]: Active; Activity (Candida albicans): Active
2.7	OC(Cn1cncn1)Cn1c2ccc(Cl)cc2c2cc(Cl)ccc21 (stereo not given)	
7.1	OC(Cn1ccnc1)Cn1c2ccc(Cl)cc2c2cc(Cl)ccc21 (stereo not given)	inhibition [4]: Active
